Experiment [1] deals with Enterococcus faecalis. Put plainly: In vitro antibacterial activity against Enterococcus faecalis ATCC 29212 (E. f. 034) vancomycin sensitive. In kind it is functional. The essentials:
(§1)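 Broth microdilution MIC per NCCLS guidelines in Mueller Hinton medium. Doubling dilutions from 256 to 1 μg/mL, inoculum (1–5) × 10⁵ CFU/mL, incubated overnight in ambient air at 35 °C. MIC is the lowest concentration giving complete growth inhibition. Linezolid and vancomycin served as controls.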

The test system of experiment [2] is Enterococcus faecium. Put plainly: In vitro antibacterial activity against Enterococcus faecium ATCC 12202 (E.fm 154) vancomycin resistant. In kind it is functional, enterococcus fecium. The procedure, abridged: as §1
Experiment [3] has as its system Enterococcus faecalis. Put plainly: In vitro antibacterial activity against Enterococcus faecalis ATCC 29212 (E. f. 153) vancomycin sensitive. In kind it is functional. The procedure, abridged:
(§2)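 Broth microdilution per NCCLS guidelines in Mueller Hinton medium. Doubling dilutions 256–1 μg/mL; inoculum (1–5) × 10⁵ CFU/mL; plates incubated overnight at 35 °C in ambient air. MIC read as the lowest concentration giving complete growth inhibition. Linezolid and vancomycin served as controls.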

Experiment [4] has as its system Mus musculus. Put plainly: In vivo antibacterial activity in a murine systemic infection model (95%confidence limits). In kind it is functional. The essentials:
(§3)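 Female Swiss Albino mice (22–25 g, n = 6) were infected intraperitoneally with 0.5 mL S. aureus ATCC 29213. The inoculum was grown 2–3 h at 35 °C in BHI broth and adjusted to 100 × LD50 in 5% hog gastric mucin. Compound was suspended in 0.25% carboxymethyl cellulose and given orally 1 and 6 h post-infection; controls received saline. Cumulative mortality was scored over 48 h, and ED50 was derived by linear regression.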

The test system of experiment [5] is Staphylococcus aureus. Put plainly: In vitro antibacterial activity against Staphylococcus aureus ATCC 49951 (S. a. 213). The class given is functional. The procedure, abridged:
as §1

In experiment [6] the test system is Staphylococcus aureus. Put plainly: In vitro antibacterial activity against Staphylococcus aureus ATCC 29213 (S. a. 035). In kind it is functional. The essentials:
as §2

Experiment [7] deals with Staphylococcus aureus. Put plainly: In vitro antibacterial activity against methicillin resistant Staphylococcus aureus ATCC 33591 (S. a. 019). The class given is functional. The essentials:
as §1

Experiment [8] concerns Enterococcus faecalis. Put plainly: In vitro antibacterial activity against Enterococcus faecalis NCTC 12201 (E. f. 153) vancomycin resistant. The class given is functional. The procedure, abridged: as §1
Experiment [9] relates to Mus musculus. Put plainly: In vivo antibacterial activity in a murine systemic infection model. In kind it is functional. The essentials:
as §3

Experiment [10] relates to Enterococcus faecium. Put plainly: In vitro antibacterial activity against Enterococcus faecium ATCC 12202 (E.fm 154) vancomycin resistant.

Converted amounts (≈) assume the structure as drawn. Where only a bound is given, the exact number is not on record here.

With `CN[C@H](CC(C)C)C(=O)N[C@H]1C(=O)N[C@@H](CC(N)=O)C(=O)N[C@H]2C(=O)N[C@H]3C(=O)N[C@H](C(=O)N[C@H](C(=O)O)c4cc(O)cc(O)c4-c4cc3ccc4O)[C@H](O)c3ccc(c(Cl)c3)Oc3cc2cc(c3O[C@@H]2O[C@H](CO)[C@@H](O)[C@H](O)[C@H]2O[C@H]2C[C@](C)(N)[C@H](O)[C@H](C)O2)Oc2ccc(cc2Cl)[C@H]1O` [VANCOMYCIN], the MIC – broadly, the least concentration at which growth counts as inhibited – in the experiment with Enterococcus faecalis [1] is 2 µg/mL (≈ 1.38 µM); in the experiment on Enterococcus faecium [2] it was greater than 32 µg/mL; against Enterococcus faecalis [3] it was 2 µg/mL (≈ 1.38 µM). Moreover, in the experiment on Mus musculus [4], the ED50 (usually the dose that gives a 50% effect, or the effect in half of the subjects) came to 3.93 mg/kg.
For `CO/C(S)=N\C[C@H]1CN(c2cc(F)c3c(c2)OC[C@@H]2CCCN32)C(=O)O1`, the MIC with Staphylococcus aureus [5] stood at 1 µg/mL (≈ 2.62 µM); against Staphylococcus aureus [6] it was 1 µg/mL (≈ 2.62 µM); with Enterococcus faecalis [1], 0.5 µg/mL (≈ 1.31 µM); in the experiment on Enterococcus faecium [2] it was 0.5 µg/mL (≈ 1.31 µM); in the experiment with Enterococcus faecalis [3], 0.5 µg/mL (≈ 1.31 µM); against Staphylococcus aureus [7] it was 0.5 µg/mL (≈ 1.31 µM). Moreover, in the experiment with Mus musculus [4], the 50% effect level (ED50) was put at a dose of 4.85 mg/kg.
For the compound `CS/C(S)=N\C[C@H]1CN(c2cc(F)c3c(c2)OC[C@@H]2CCCN32)C(=O)O1`, the MIC stood at 1 µg/mL (≈ 2.52 µM) in the experiment on Staphylococcus aureus [5]; 1 µg/mL (≈ 2.52 µM) with Enterococcus faecalis [8]; 2 µg/mL (≈ 5.03 µM) against Staphylococcus aureus [6]; 1 µg/mL (≈ 2.52 µM) against Enterococcus faecalis [1]; 1 µg/mL (≈ 2.52 µM) in the experiment on Enterococcus faecalis [3]; 1 µg/mL (≈ 2.52 µM) against Staphylococcus aureus [7]. This compound yielded an ED50 with Mus musculus [4] of 30 mg/kg.
Take `CCC/C(S)=N\C[C@H]1CN(c2cc(F)c3c(c2)OC[C@@H]2CCCN32)C(=O)O1`: the MIC in the experiment on Staphylococcus aureus [5] worked out at 2 µg/mL (≈ 5.08 µM); against Enterococcus faecalis [8], 1 µg/mL (≈ 2.54 µM); in the experiment with Staphylococcus aureus [6], 2 µg/mL (≈ 5.08 µM); with Enterococcus faecalis [1], 1 µg/mL (≈ 2.54 µM); against Enterococcus faecium [2], 1 µg/mL (≈ 2.54 µM); against Staphylococcus aureus [7], 1 µg/mL (≈ 2.54 µM). In the experiment with Mus musculus [9], this compound returned an ED50 of 30 mg/kg.
Regarding `O=C1O[C@@H](C/N=C/S)CN1c1cc(F)c2c(c1)OC[C@@H]1CCCN21`, the MIC in the experiment with Staphylococcus aureus [5] was found to be 1 µg/mL (≈ 2.85 µM); against Enterococcus faecalis [8] it was 1 µg/mL (≈ 2.85 µM); in the experiment with Staphylococcus aureus [6], 1 µg/mL (≈ 2.85 µM); in the experiment on Enterococcus faecalis [1], 1 µg/mL (≈ 2.85 µM); with Enterococcus faecium [2], 2 µg/mL (≈ 5.69 µM); against Staphylococcus aureus [7], 1 µg/mL (≈ 2.85 µM). Besides, the ED50 with Mus musculus [9] was found to be 9.07 mg/kg.
Turning to `O=C1CCC(=O)N1C[C@H]1CN(c2cc(F)c3c(c2)OC[C@@H]2CCCN32)C(=O)O1`, the MIC against Staphylococcus aureus [5], against Enterococcus faecalis [8], with Enterococcus faecium [10], with Staphylococcus aureus [6], in the experiment on Enterococcus faecalis [1] and in the experiment on Staphylococcus aureus [7] was greater than 32 µg/mL in each case.
For the compound `CC/C(S)=N\C[C@H]1CN(c2cc(F)c3c(c2)OC[C@@H]2CCCN32)C(=O)O1`, the MIC amounted to 0.5 µg/mL (≈ 1.32 µM) in the experiment with Staphylococcus aureus [5]; 0.5 µg/mL (≈ 1.32 µM) against Enterococcus faecalis [8]; 1 µg/mL (≈ 2.64 µM) in the experiment with Staphylococcus aureus [6]; 0.5 µg/mL (≈ 1.32 µM) with Enterococcus faecalis [1]; 0.5 µg/mL (≈ 1.32 µM) against Enterococcus faecium [2]; 0.5 µg/mL (≈ 1.32 µM) in the experiment with Staphylococcus aureus [7]. In the experiment on Mus musculus [9], this compound showed an ED50 of 30 mg/kg.
In the case of `CC(=O)NC[C@H]1CN(c2cc(F)c3c(c2)OC[C@@H]2CCCN32)C(=O)O1`, the MIC against Staphylococcus aureus [5] worked out at 2 µg/mL (≈ 5.72 µM); against Enterococcus faecalis [8], 2 µg/mL (≈ 5.72 µM); in the experiment on Staphylococcus aureus [6] it was 2 µg/mL (≈ 5.72 µM); against Enterococcus faecalis [1] it was 2 µg/mL (≈ 5.72 µM); against Enterococcus faecium [2], 4 µg/mL (≈ 11.4 µM); against Staphylococcus aureus [7], 1 µg/mL (≈ 2.86 µM). The compound further had an ED50 in the experiment on Mus musculus [9] of 8.6 mg/kg.
